The results in this text go back to ChEMBL document CHEMBL1127560, “Tyrosine kinase inhibitors. 3. Structure-activity relationships for inhibition of protein tyrosine kinases by nuclear-substituted derivatives of 2,2'-dithiobis(1-methyl-N-phenyl-1H-indole-3-carboxamide)” (J Med Chem, 1994).

Molecules are shown by their SMILES.

Test [1] deals with Epidermal growth factor receptor (Homo sapiens, UniProt P00533). Description: Inhibition of tyrosine phosphorylation activity of the epidermal growth factor receptor (EGFR) tyrosine kinase from human A-431 carcinoma cell-shed membrane vesicles.
Test [2] relates to Swiss 3T3 (Mus musculus). Put plainly: Inhibition of Swiss 3T3 Mouse fibroblast proliferation.
Test [3] addresses Epidermal growth factor receptor (Mus musculus, UniProt Q01279). Description: Inhibition of epidermal growth factor receptor (EGFR-mediated tyrosine autophosphorylation in mouse fibroblasts. Put shortly:
(§1)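 Confluent Swiss 3T3 fibroblasts were pretreated 2 h with graded compound concentrations, then stimulated 5 min with EGF or PDGF. Monolayers were lysed in boiling Laemmli buffer and resolved on 4–20% SDS gels. Blots were probed with antiphosphotyrosine antibody (1 μg/mL) and [¹²⁵I]protein A, and receptor autophosphorylation was quantified by densitometry. IC50 is 50% inhibition of autophosphorylation.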

Test [4] has as its target Platelet-derived growth factor receptor (Mus musculus, UniProt P05622+P26618). Put plainly: Inhibition of PDGF receptor autophosphorylation in mouse fibroblasts. The format is protein-complex assay. An outline of the steps:
as §1

Test [5] relates to K562. Put plainly: Inhibition of K562 chronic myelogenous leukemia cell proliferation. The format is functional, cell-based. The settings on record: Homo sapiens. An outline of the steps: (§2)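 Cells kept in dMEM/F12 (50:50) with 10% fetal bovine serum. 2 × 10⁴ cells were seeded into wells holding compound dilutions in DMSO and exposed for 72 h at 37 °C under 5% CO₂. Growth was read by electronic cell count. IC50 is the concentration giving 50% growth inhibition, as the mean of two separate duplicate determinations.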

For test [6], the system named is KG-1. Put plainly: Inhibition of kg1A acute myelogenous leukemia cell proliferation. The format is functional, cell-based. The following applies: Homo sapiens. Put shortly:
as §2

The test system of test [7] is A-431. Put plainly: Inhibition of A431 human epidermoid carcinoma cell proliferation. The class given is functional, cell-based. Put shortly:
as §2

Epidermal growth factor receptor (Mus musculus, UniProt Q01279), sequence (Q01279 whole entry): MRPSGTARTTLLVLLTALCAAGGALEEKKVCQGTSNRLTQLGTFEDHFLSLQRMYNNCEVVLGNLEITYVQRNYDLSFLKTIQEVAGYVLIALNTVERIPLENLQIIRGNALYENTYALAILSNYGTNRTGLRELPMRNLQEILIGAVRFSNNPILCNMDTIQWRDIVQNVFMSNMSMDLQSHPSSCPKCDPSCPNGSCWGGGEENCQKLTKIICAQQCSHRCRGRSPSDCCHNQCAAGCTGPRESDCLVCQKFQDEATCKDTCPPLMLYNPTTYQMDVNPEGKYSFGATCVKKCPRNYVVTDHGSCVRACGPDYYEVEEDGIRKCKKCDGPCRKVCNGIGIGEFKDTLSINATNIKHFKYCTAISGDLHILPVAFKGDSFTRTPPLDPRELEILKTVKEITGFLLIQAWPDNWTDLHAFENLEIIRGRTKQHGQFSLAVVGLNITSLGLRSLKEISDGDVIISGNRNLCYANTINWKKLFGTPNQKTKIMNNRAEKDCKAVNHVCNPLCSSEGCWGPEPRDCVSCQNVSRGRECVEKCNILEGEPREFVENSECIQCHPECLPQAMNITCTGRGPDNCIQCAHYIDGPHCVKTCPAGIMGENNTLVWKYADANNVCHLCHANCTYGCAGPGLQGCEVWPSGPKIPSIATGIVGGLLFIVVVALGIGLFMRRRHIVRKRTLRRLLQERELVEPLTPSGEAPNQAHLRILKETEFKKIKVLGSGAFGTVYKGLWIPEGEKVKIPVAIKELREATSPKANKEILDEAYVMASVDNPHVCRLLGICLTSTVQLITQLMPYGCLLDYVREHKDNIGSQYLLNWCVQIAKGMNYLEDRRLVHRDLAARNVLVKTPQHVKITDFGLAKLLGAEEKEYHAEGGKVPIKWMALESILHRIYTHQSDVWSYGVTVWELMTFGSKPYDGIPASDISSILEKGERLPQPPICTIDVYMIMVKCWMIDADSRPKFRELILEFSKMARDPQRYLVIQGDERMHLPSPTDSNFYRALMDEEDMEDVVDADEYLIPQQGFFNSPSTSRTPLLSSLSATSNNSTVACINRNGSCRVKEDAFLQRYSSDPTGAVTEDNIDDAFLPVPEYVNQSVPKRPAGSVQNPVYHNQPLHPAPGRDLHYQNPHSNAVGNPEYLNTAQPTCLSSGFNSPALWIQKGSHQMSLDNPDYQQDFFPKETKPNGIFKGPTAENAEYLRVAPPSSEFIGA
Epidermal growth factor receptor (Homo sapiens, UniProt P00533), sequence (P00533 whole entry): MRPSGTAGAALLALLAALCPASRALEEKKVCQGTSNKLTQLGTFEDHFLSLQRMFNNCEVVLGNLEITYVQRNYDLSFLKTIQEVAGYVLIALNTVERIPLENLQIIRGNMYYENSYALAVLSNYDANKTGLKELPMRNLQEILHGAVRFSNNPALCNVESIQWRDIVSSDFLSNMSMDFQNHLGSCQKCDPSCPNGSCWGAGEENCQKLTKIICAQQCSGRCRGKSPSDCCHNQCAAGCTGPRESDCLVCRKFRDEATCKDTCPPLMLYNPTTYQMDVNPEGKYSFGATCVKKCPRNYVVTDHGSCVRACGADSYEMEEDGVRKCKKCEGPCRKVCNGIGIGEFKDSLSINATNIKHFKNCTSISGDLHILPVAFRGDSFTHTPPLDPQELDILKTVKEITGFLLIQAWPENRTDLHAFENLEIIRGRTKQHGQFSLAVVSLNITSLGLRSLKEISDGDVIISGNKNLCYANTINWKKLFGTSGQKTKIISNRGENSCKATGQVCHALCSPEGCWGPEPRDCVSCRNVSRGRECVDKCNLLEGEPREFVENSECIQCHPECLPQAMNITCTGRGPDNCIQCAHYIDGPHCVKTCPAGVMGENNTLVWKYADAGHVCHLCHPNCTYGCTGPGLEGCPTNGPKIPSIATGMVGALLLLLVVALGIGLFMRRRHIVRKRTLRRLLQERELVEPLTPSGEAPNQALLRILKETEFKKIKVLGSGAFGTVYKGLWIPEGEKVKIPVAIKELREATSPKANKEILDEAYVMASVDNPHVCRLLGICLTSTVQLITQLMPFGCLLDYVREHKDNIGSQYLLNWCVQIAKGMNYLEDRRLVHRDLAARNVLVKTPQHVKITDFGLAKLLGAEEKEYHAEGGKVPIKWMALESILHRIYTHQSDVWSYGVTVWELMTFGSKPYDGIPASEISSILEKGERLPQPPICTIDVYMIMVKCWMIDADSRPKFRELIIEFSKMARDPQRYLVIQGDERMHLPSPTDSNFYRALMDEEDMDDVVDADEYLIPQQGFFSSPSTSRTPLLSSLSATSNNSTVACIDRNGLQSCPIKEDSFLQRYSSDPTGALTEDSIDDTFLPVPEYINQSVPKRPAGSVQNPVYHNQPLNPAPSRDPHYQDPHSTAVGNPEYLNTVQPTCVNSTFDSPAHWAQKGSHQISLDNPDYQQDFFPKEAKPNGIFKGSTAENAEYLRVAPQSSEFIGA

As to `CC(=O)Oc1cccc2c(C(=O)Nc3ccccc3)c(SSc3c(C(=O)Nc4ccccc4)c4cccc(OC(C)=O)c4n3C)n(C)c12`, in test [1], the 50% inhibitory concentration (IC50) (usually the point on the concentration scale where inhibition reaches its midpoint) is 9.9 µM.

For `Cn1c(SSc2c(C(=O)Nc3ccccc3)c3cccc(Cl)c3n2C)c(C(=O)Nc2ccccc2)c2cccc(Cl)c21`, the 50% inhibitory concentration (IC50) in test [1] was above 100 µM.

As to `Cc1cccc2c1c(C(=O)Nc1ccccc1)c(SSc1c(C(=O)Nc3ccccc3)c3c(C)cccc3n1C)n2C`, the half-inhibitory concentration (IC50) in test [1] was above 100 µM; in test [2], 4 µM.

For the molecule `COc1cccc2c(C(=O)Nc3ccccc3)c(SSc3c(C(=O)Nc4ccccc4)c4cccc(OC)c4n3C)n(C)c12`, the IC50 in test [3] was above 100 µM; in test [4] it was above 100 µM; in test [2], 24 µM.

In turn, `Cn1c(SSc2c(C(=O)Nc3ccccc3)c3cc(O)ccc3n2C)c(C(=O)Nc2ccccc2)c2cc(O)ccc21` came in with a half-maximal inhibitory concentration (IC50) in test [1] of 40.5 µM.

Molecule `Cn1c(SSc2c(C(=O)Nc3ccccc3)c3c(Cl)cccc3n2C)c(C(=O)Nc2ccccc2)c2c(Cl)cccc21` showed a half-maximal inhibitory concentration (IC50) in test [1] of 100 µM.

In the case of `COc1cccc2c1c(C(=O)Nc1ccccc1)c(SSc1c(C(=O)Nc3ccccc3)c3c(OC)cccc3n1C)n2C`, the IC50 in test [1] is above 100 µM; in test [2] it was 1.9 µM.

As to `COc1ccc2c(c1)c(C(=O)Nc1ccccc1)c(SSc1c(C(=O)Nc3ccccc3)c3cc(OC)ccc3n1C)n2C`, the figures for the IC50 in test [1] and in test [2] were above 100 µM and 20 µM, respectively.

In test [1], `Cn1c(SSc2c(C(=O)Nc3ccccc3)c3ccc(Cl)cc3n2C)c(C(=O)Nc2ccccc2)c2ccc(Cl)cc21` displayed an IC50 above 100 µM.

Turning to `Cn1c(SSc2c(C(=O)Nc3ccccc3)c3ccccc3n2C)c(C(=O)Nc2ccccc2)c2ccccc21`, the IC50 in test [5] was 18 µM; in test [3], above 100 µM; in test [6], 12 µM; in test [1], 10 µM; in test [4], above 100 µM; in test [7], 14 µM. Moreover, half-maximal inhibition in test [2] (IC50) required 12 µM.

As for `CC(=O)Oc1cccc2c1c(C(=O)Nc1ccccc1)c(SSc1c(C(=O)Nc3ccccc3)c3c(OC(C)=O)cccc3n1C)n2C`, the IC50 in test [1] is 20 µM.

Consider `Cc1ccc2c(c1)c(C(=O)Nc1ccccc1)c(SSc1c(C(=O)Nc3ccccc3)c3cc(C)ccc3n1C)n2C`, for which the IC50 in test [1] was above 100 µM; in test [2], 22 µM.

For `COc1ccc2c(C(=O)Nc3ccccc3)c(SSc3c(C(=O)Nc4ccccc4)c4ccc(OC)cc4n3C)n(C)c2c1`, the half-maximal inhibitory concentration (IC50) in test [4] was above 100 µM; in test [2], 17 µM.

Take `Cn1c(SSc2c(C(=O)Nc3ccccc3)c3cc(C(F)(F)F)ccc3n2C)c(C(=O)Nc2ccccc2)c2cc(C(F)(F)F)ccc21`: the IC50 in test [1] was above 100 µM.

As for `CN1C(=S)C(C(=O)Nc2ccccc2)c2cc(Cl)ccc21` (centres undefined), in test [1], the concentration for half-maximal inhibition (IC50) was above 100 µM.

Take `CN1C(=S)C(C(=O)Nc2ccccc2)c2ccccc21` (centres undefined): the concentration for half-maximal inhibition (IC50) was 32 µM in test [5]; above 100 µM in test [3]; 38 µM in test [6]; 17 µM in test [4]; 15 µM in test [7]; 64 µM in test [2].

Take `CN1C(=S)C(C(=O)Nc2ccccc2)c2cccnc21` (centres undefined): the IC50 in test [1] was above 100 µM.

Take `Cn1c(SSc2c(C(=O)Nc3ccccc3)c3cccnc3n2C)c(C(=O)Nc2ccccc2)c2cccnc21`: the 50% inhibitory concentration (IC50) was above 25 µM in test [3], above 25 µM in test [4] and 10 µM in test [2].

`Cn1c(SSc2c(C(=O)Nc3ccccc3)c3cccc(O)c3n2C)c(C(=O)Nc2ccccc2)c2cccc(O)c21` had an IC50 in test [1] of 100 µM.

Molecule `CN1C(=S)C(C)(C(=O)Nc2ccccc2)c2ccccc21` (centres undefined) came in with a half-maximal inhibitory concentration (IC50) in test [1] above 100 µM.

With `Cn1c(SSc2c(C(=O)Nc3ccccc3)c3cc(F)ccc3n2C)c(C(=O)Nc2ccccc2)c2cc(F)ccc21`, the IC50 in test [1] is above 100 µM.

In the case of `CC(=O)Oc1ccc2c(C(=O)Nc3ccccc3)c(SSc3c(C(=O)Nc4ccccc4)c4ccc(OC(C)=O)cc4n3C)n(C)c2c1`, the IC50 in test [1] is above 100 µM.

`Cc1cccc2c(C(=O)Nc3ccccc3)c(SSc3c(C(=O)Nc4ccccc4)c4cccc(C)c4n3C)n(C)c12` came in with an IC50 in test [1] above 100 µM.

`Cn1c(SSCc2ccccc2)c(C(=O)Nc2ccccc2)c2ccccc21` showed a half-maximal inhibitory concentration (IC50) in test [1] above 100 µM.

In turn, `Cn1c(SSc2c(C(=O)Nc3ccccc3)c3cc([N+](=O)[O-])ccc3n2C)c(C(=O)Nc2ccccc2)c2cc([N+](=O)[O-])ccc21` showed an IC50 in test [1] of 5 µM.

As for `Cc1ccc2c(C(=O)Nc3ccccc3)c(SSc3c(C(=O)Nc4ccccc4)c4ccc(C)cc4n3C)n(C)c2c1`, the concentration for half-maximal inhibition (IC50) in test [1] is above 100 µM; in test [2], 96 µM.

Molecule `Cn1c(SSc2ccccc2)c(C(=O)Nc2ccccc2)c2ccccc21` showed an IC50 in test [1] above 100 µM.

`CSc1c(C(=O)Nc2ccccc2)c2ccccc2n1C` registered an IC50 in test [1] above 100 µM.
